PMC3119721 (Biochemistry, 2011)
One block for each molecule: values may come before it.

How the values were obtained:
[1] = target: PduO-type ATP-dependent cob(I)alamin adenosyltransferase (ATR) (Methylorubrum extorquens, UniProt C5AZG1, DEL180-190); assay: isothermal titration calorimetry; format: binding
Outline: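 Recombinant His-tagged M. extorquens ATR, D180X mutant, expressed in E. coli BL21(DE3) and Ni-NTA purified. 40–45 μM protein in 50 mM HEPES pH 8, 0.3 M KCl, 10 mM MgCl2, 5% glycerol at 4 °C, titrated with 45 aliquots of 1–2 mM ATP or AdoCbl. KA, ΔH° and ΔS° were obtained from two-site (ATP) or single-site (AdoCbl) fits, in triplicate.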

[2] = system: Nc1ncnc2c1ncn2[C@@H]1O[C@H](COP(=O)(O)OP(=O)(O)OP(=O)(O)O)[C@@H](O)[C@H]1O; assay: purified protein; format: biochemical, Methylorubrum extorquens; conditions: printed as D180X; 55 μM HOCbl (reduced to cob(I)alamin), ATP 0.5-300 μM
[3] = substrate: Nc1ncnc2c1ncn2[C@@H]1O[C@H](COP(=O)(O)OP(=O)(O)OP(=O)(O)O)[C@@H](O)[C@H]1O; assay: purified protein; format: biochemical, Methylorubrum extorquens; conditions: apparent; 55 μM HOCbl (reduced to cob(I)alamin), ATP 0.5-300 μM

Kd [1]: 480 ± 20 nM
Molecule: Nc1ncnc2c1ncn2[C@@H]1O[C@H](COP(=O)(O)OP(=O)(O)OP(=O)(O)O)[C@@H](O)[C@H]1O [ATP]

Molecule: PduO-type ATP-dependent cob(I)alamin adenosyltransferase (ATR) (Methylorubrum extorquens AM1; DEL180-190)
Km [2]: 9.5 ± 1.2 µM
kcat [2]: (2.5 ± 0.1) × 10^−1 s^−1
kcat/Km [2]: 27000 ± 1000 M⁻¹ s⁻¹

B1: PduO-type ATP-dependent cob(I)alamin adenosyltransferase (ATR) (Methylorubrum extorquens AM1) (protein)
chain: MVKLNRIYTRTGDQGTTGLANGERRSKADLRVEAYGTVDETNACIGLARLTAEPALDAMLARIQNDLFDLGADLATPPSDKPLGYEPLRIVPAQVQRLETEIDALNANIPPLKSFVLPGGSAAAAALHLARTVCRRAERLVVALSGVESEAISGEALQYLNRLSDFLFVASRAANRDGADDVLWVPGQNR
Km [3]: 8.4 ± 1.4 µM
